From ChEMBL document CHEMBL2062483, “Design of Bcl-2 and Bcl-xL inhibitors with subnanomolar binding affinities based upon a new scaffold” (J Med Chem, 2012)
pIC50, pKi: −log10 of the molar value. Calls of active or inactive are those of the source. No cut-off for these calls is given here.

System: not listed separately
Test: Growth inhibition of human NCI-H146 cells after 4 days by WST8 assay
Type: functional, cell-based
Conditions: NCI-H146, 96 h
In the case of `CN(C)CC[C@H](CSc1ccccc1)Nc1ccc(S(=O)(=O)Nc2ccc(C#Cc3cccc(-c4c(-c5ccc(Cl)cc5)cn(CC[C@H](O)CO)c4C(=O)NCCCN4CCN(C)CC4)c3)cc2)cc1[N+](=O)[O-]`, the pIC50 was < 5.00.
`CN(C)CC[C@H](CSc1ccccc1)Nc1ccc(S(=O)(=O)Nc2ccc(N3CCN(c4cccc(-c5c(-c6ccc(Cl)cc6)cn(C)c5C(=O)O)c4)CC3)cc2)cc1[N+](=O)[O-]` gave a pIC50 of 6.47.
For `CN(C)CC[C@H](CSc1ccccc1)Nc1ccc(S(=O)(=O)Nc2ccc(N3CCNCC3)cc2)cc1[N+](=O)[O-]`, the pIC50 was < 5.00.
`CN(C)CC[C@H](CSc1ccccc1)Nc1ccc(S(=O)(=O)Nc2ccc(N3CCN(c4cccc(-c5c(-c6ccc(Cl)cc6)cn(CC[C@H](O)CO)c5C(=O)NCCCN5CCN(C)CC5)c4)CC3)cc2)cc1[N+](=O)[O-]` showed a pIC50 of 5.70.
Molecule `CN(C)CC[C@H](CSc1ccccc1)Nc1ccc(S(=O)(=O)Nc2ccc(N3CCN(c4ccc(-c5c(-c6ccc(Cl)cc6)cn(CC[C@H](O)CO)c5C(=O)NCCCN5CCN(C)CC5)cc4)CC3)cc2)cc1[N+](=O)[O-]` has a pIC50 of 5.60.
For `CN(C)CC[C@H](CSc1ccccc1)Nc1ccc(S(=O)(=O)NC(=O)c2ccc(N3CCN(Cc4ccccc4-c4ccc(Cl)cc4)CC3)cc2)cc1[N+](=O)[O-]` [ABT 737], the pIC50 was 7.01.
`CN(C)CC[C@H](CSc1ccccc1)Nc1ccc(S(=O)(=O)Nc2ccc(N3CCN(c4cccc(-c5c(-c6ccc(Cl)cc6)cn(C)c5C(=O)NCCCN5CCN(C)CC5)c4)CC3)cc2)cc1[N+](=O)[O-]` showed a pIC50 of 6.37.
For `CN(C)CC[C@H](CSc1ccccc1)Nc1ccc(S(=O)(=O)Nc2ccccc2)cc1[N+](=O)[O-]`, the pIC50 was < 5.00.
In the case of `CN1CCN(CCCNC(=O)c2c(-c3ccccc3)c(-c3ccc(Cl)cc3)cn2CC[C@H](O)CO)CC1`, the pIC50 was < 5.00.

System: NCI-H146
Test: Induction of apoptosis in human NCI-H146 cells assessed as PARP cleavage at 100 nM after 24 hrs by Western blot analysis
Type: functional, cell-based
Conditions: not given
In short: (§1)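 H146 cells treated 24 h, lysed on ice 20 min in RIPA buffer (1% NP40, 0.5% Na-deoxycholate, 0.1% SDS in PBS) with 1 μmol/L PMSF and protease inhibitors. Lysates cleared, protein quantified, run on 4–20% SDS-PAGE, blotted to PVDF, blocked in 5% milk. Rabbit anti-PARP and anti-caspase-3, GAPDH loading control; HRP secondary with chemiluminescent detection.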
For `CN(C)CC[C@H](CSc1ccccc1)Nc1ccc(S(=O)(=O)Nc2ccc(N3CCN(c4cccc(-c5c(-c6ccc(Cl)cc6)cn(C)c5C(=O)O)c4)CC3)cc2)cc1[N+](=O)[O-]`, the Activity was “Active”.

Target: Apoptosis regulator Bcl-2 (Homo sapiens, UniProt P10415)
Sequence (P10415 whole entry): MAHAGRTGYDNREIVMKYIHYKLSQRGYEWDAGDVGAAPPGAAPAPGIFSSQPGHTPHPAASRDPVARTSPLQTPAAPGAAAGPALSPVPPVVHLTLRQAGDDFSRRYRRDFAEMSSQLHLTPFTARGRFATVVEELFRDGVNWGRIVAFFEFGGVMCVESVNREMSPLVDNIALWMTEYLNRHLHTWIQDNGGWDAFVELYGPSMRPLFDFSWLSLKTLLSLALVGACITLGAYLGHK
Test: Binding affinity to N-terminus 6X His-tagged human Bcl2 expressed in Escherichia coli BL21 (DE3) cells after 2 hrs by fluorescence polarization assay
Conditions: not given
In short: (§2)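 Competitive FP binding: serially diluted inhibitor in DMSO added to preincubated protein/fluorescent probe complex, 2 h at room temperature with gentle shaking. Final protein/probe: Bcl-2 1.5 nM/1 nM; Bcl-xL 10 nM/2 nM; Mcl-1 20 nM/2 nM. IC50 from nonlinear regression; Ki calculated from IC50, probe Kd and protein/probe concentrations.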
Molecule `CN(C)CC[C@H](CSc1ccccc1)Nc1ccc(S(=O)(=O)Nc2ccc(C#Cc3cccc(-c4c(-c5ccc(Cl)cc5)cn(CC[C@H](O)CO)c4C(=O)NCCCN4CCN(C)CC4)c3)cc2)cc1[N+](=O)[O-]` has a pIC50 of 8.18 and a pKi of 8.82.
With `CN(C)CC[C@H](CSc1ccccc1)Nc1ccc(S(=O)(=O)Nc2ccc(N3CCN(c4cccc(-c5c(-c6ccc(Cl)cc6)cn(C)c5C(=O)O)c4)CC3)cc2)cc1[N+](=O)[O-]` the pIC50 was 8.77 and the pKi was > 9.22.
For `CN(C)CC[C@H](CSc1ccccc1)Nc1ccc(S(=O)(=O)Nc2ccc(N3CCN(c4cccc(-c5c(-c6ccc(Cl)cc6)cn(CC[C@H](O)CO)c5C(=O)NCCCN5CCN(C)CC5)c4)CC3)cc2)cc1[N+](=O)[O-]`, the pIC50 was 8.89 and the pKi was > 9.22.
`CN(C)CC[C@H](CSc1ccccc1)Nc1ccc(S(=O)(=O)Nc2ccc(N3CCN(c4ccc(-c5c(-c6ccc(Cl)cc6)cn(CC[C@H](O)CO)c5C(=O)NCCCN5CCN(C)CC5)cc4)CC3)cc2)cc1[N+](=O)[O-]` showed a pIC50 of 7.47 and a pKi of 8.07.
For `CN(C)CC[C@H](CSc1ccccc1)Nc1ccc(S(=O)(=O)Nc2ccc(N3CCN(c4cccc(-c5c(-c6ccc(Cl)cc6)cn(C)c5C(=O)NCCCN5CCN(C)CC5)c4)CC3)cc2)cc1[N+](=O)[O-]`, the pIC50 was 9.22 and the pKi was > 9.22.
In the case of `CN(C)CC[C@H](CSc1ccccc1)Nc1ccc(S(=O)(=O)Nc2ccccc2)cc1[N+](=O)[O-]`, the pIC50 was < 4.00.
`CN1CCN(CCCNC(=O)c2c(-c3ccccc3)c(-c3ccc(Cl)cc3)cn2CC[C@H](O)CO)CC1` showed a pIC50 of 3.67 and a pKi of 4.11.

System: NCI-H1417
Test: Growth inhibition of human NCI-H1417 cells after 4 days by WST8 assay
Type: functional, cell-based
Conditions: NCI-H1417, 96 h
With `CN(C)CC[C@H](CSc1ccccc1)Nc1ccc(S(=O)(=O)Nc2ccc(C#Cc3cccc(-c4c(-c5ccc(Cl)cc5)cn(CC[C@H](O)CO)c4C(=O)NCCCN4CCN(C)CC4)c3)cc2)cc1[N+](=O)[O-]` the pIC50 was < 5.00.
For `CN(C)CC[C@H](CSc1ccccc1)Nc1ccc(S(=O)(=O)Nc2ccc(N3CCN(c4cccc(-c5c(-c6ccc(Cl)cc6)cn(C)c5C(=O)O)c4)CC3)cc2)cc1[N+](=O)[O-]`, the pIC50 was 6.26.
In the case of `CN(C)CC[C@H](CSc1ccccc1)Nc1ccc(S(=O)(=O)Nc2ccc(N3CCNCC3)cc2)cc1[N+](=O)[O-]`, the pIC50 was < 5.00.
In the case of `CN(C)CC[C@H](CSc1ccccc1)Nc1ccc(S(=O)(=O)Nc2ccc(N3CCN(c4cccc(-c5c(-c6ccc(Cl)cc6)cn(CC[C@H](O)CO)c5C(=O)NCCCN5CCN(C)CC5)c4)CC3)cc2)cc1[N+](=O)[O-]`, the pIC50 was 5.74.
`CN(C)CC[C@H](CSc1ccccc1)Nc1ccc(S(=O)(=O)Nc2ccc(N3CCN(c4ccc(-c5c(-c6ccc(Cl)cc6)cn(CC[C@H](O)CO)c5C(=O)NCCCN5CCN(C)CC5)cc4)CC3)cc2)cc1[N+](=O)[O-]` showed a pIC50 of 5.48.
Work on `CN(C)CC[C@H](CSc1ccccc1)Nc1ccc(S(=O)(=O)NC(=O)c2ccc(N3CCN(Cc4ccccc4-c4ccc(Cl)cc4)CC3)cc2)cc1[N+](=O)[O-]` [ABT 737] yielded a pIC50 of 6.89.
Molecule `CN(C)CC[C@H](CSc1ccccc1)Nc1ccc(S(=O)(=O)Nc2ccc(N3CCN(c4cccc(-c5c(-c6ccc(Cl)cc6)cn(C)c5C(=O)NCCCN5CCN(C)CC5)c4)CC3)cc2)cc1[N+](=O)[O-]` has a pIC50 of 6.19.
In the case of `CN(C)CC[C@H](CSc1ccccc1)Nc1ccc(S(=O)(=O)Nc2ccccc2)cc1[N+](=O)[O-]`, the pIC50 was < 5.00.
With `CN1CCN(CCCNC(=O)c2c(-c3ccccc3)c(-c3ccc(Cl)cc3)cn2CC[C@H](O)CO)CC1` the pIC50 was < 5.00.

Target: Bcl-2-like protein 1 (Homo sapiens, UniProt Q07817)
Sequence (Q07817 whole entry): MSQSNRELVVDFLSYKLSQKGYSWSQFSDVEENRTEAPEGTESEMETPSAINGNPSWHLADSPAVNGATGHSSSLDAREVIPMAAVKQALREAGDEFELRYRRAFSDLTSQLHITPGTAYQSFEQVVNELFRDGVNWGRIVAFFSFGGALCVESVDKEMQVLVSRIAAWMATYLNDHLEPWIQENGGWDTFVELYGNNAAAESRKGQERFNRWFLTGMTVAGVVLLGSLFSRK
Test: Binding affinity to N-terminus 8X His-tagged human Bcl-xL expressed in Escherichia coli BL21 (DE3) cells after 2 hrs by fluorescence polarization assay
Conditions: not given
In short: as §2
`CN(C)CC[C@H](CSc1ccccc1)Nc1ccc(S(=O)(=O)Nc2ccc(C#Cc3cccc(-c4c(-c5ccc(Cl)cc5)cn(CC[C@H](O)CO)c4C(=O)NCCCN4CCN(C)CC4)c3)cc2)cc1[N+](=O)[O-]` showed a pIC50 of 7.90 and a pKi of 8.77.
In the case of `CN(C)CC[C@H](CSc1ccccc1)Nc1ccc(S(=O)(=O)Nc2ccc(N3CCN(c4cccc(-c5c(-c6ccc(Cl)cc6)cn(C)c5C(=O)O)c4)CC3)cc2)cc1[N+](=O)[O-]`, the pIC50 was 8.44 and the pKi was > 9.00.
For `CN(C)CC[C@H](CSc1ccccc1)Nc1ccc(S(=O)(=O)Nc2ccc(N3CCN(c4cccc(-c5c(-c6ccc(Cl)cc6)cn(CC[C@H](O)CO)c5C(=O)NCCCN5CCN(C)CC5)c4)CC3)cc2)cc1[N+](=O)[O-]`, the pIC50 was 8.21 and the pKi was > 9.00.
With `CN(C)CC[C@H](CSc1ccccc1)Nc1ccc(S(=O)(=O)Nc2ccc(N3CCN(c4ccc(-c5c(-c6ccc(Cl)cc6)cn(CC[C@H](O)CO)c5C(=O)NCCCN5CCN(C)CC5)cc4)CC3)cc2)cc1[N+](=O)[O-]` the pIC50 was 8.12 and the pKi was > 9.00.
With `CN(C)CC[C@H](CSc1ccccc1)Nc1ccc(S(=O)(=O)Nc2ccc(N3CCN(c4cccc(-c5c(-c6ccc(Cl)cc6)cn(C)c5C(=O)NCCCN5CCN(C)CC5)c4)CC3)cc2)cc1[N+](=O)[O-]` the pIC50 was 8.31 and the pKi was > 9.00.
`CN(C)CC[C@H](CSc1ccccc1)Nc1ccc(S(=O)(=O)Nc2ccccc2)cc1[N+](=O)[O-]` showed a pIC50 of 3.26 and a pKi of 3.78.
With `CN1CCN(CCCNC(=O)c2c(-c3ccccc3)c(-c3ccc(Cl)cc3)cn2CC[C@H](O)CO)CC1` the pIC50 was 3.34.

Target: Induced myeloid leukemia cell differentiation protein Mcl-1 (Homo sapiens, UniProt Q07820)
Sequence (Q07820 whole entry): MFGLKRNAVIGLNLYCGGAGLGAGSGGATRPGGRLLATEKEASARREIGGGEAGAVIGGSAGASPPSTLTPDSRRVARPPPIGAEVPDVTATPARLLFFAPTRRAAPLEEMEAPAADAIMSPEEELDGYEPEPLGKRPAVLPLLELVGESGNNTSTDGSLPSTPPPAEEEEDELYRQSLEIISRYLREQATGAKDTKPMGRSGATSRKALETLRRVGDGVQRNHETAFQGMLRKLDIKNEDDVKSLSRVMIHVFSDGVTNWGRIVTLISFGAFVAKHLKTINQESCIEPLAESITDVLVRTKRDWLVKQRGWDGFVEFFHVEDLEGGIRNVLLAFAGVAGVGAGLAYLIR
Test: Binding affinity to N-terminus 8X His-tagged human Mcl1 expressed in Escherichia coli BL21 (DE3) cells after 2 hrs by fluorescence polarization assay
Conditions: not given
In short: as §2
In the case of `CN(C)CC[C@H](CSc1ccccc1)Nc1ccc(S(=O)(=O)Nc2ccc(C#Cc3cccc(-c4c(-c5ccc(Cl)cc5)cn(CC[C@H](O)CO)c4C(=O)NCCCN4CCN(C)CC4)c3)cc2)cc1[N+](=O)[O-]`, the pIC50 was < 5.00.
For `CN(C)CC[C@H](CSc1ccccc1)Nc1ccc(S(=O)(=O)Nc2ccc(N3CCN(c4cccc(-c5c(-c6ccc(Cl)cc6)cn(C)c5C(=O)O)c4)CC3)cc2)cc1[N+](=O)[O-]`, the pIC50 was < 5.70.
With `CN(C)CC[C@H](CSc1ccccc1)Nc1ccc(S(=O)(=O)Nc2ccc(N3CCNCC3)cc2)cc1[N+](=O)[O-]` the pIC50 was < 4.00.
In the case of `CN(C)CC[C@H](CSc1ccccc1)Nc1ccc(S(=O)(=O)Nc2ccc(N3CCN(c4cccc(-c5c(-c6ccc(Cl)cc6)cn(CC[C@H](O)CO)c5C(=O)NCCCN5CCN(C)CC5)c4)CC3)cc2)cc1[N+](=O)[O-]`, the pIC50 was < 5.00.
With `CN(C)CC[C@H](CSc1ccccc1)Nc1ccc(S(=O)(=O)Nc2ccc(N3CCN(c4ccc(-c5c(-c6ccc(Cl)cc6)cn(CC[C@H](O)CO)c5C(=O)NCCCN5CCN(C)CC5)cc4)CC3)cc2)cc1[N+](=O)[O-]` the pIC50 was < 5.00.
In the case of `CN(C)CC[C@H](CSc1ccccc1)Nc1ccc(S(=O)(=O)Nc2ccc(N3CCN(c4cccc(-c5c(-c6ccc(Cl)cc6)cn(C)c5C(=O)NCCCN5CCN(C)CC5)c4)CC3)cc2)cc1[N+](=O)[O-]`, the pIC50 was < 5.00.
With `CN(C)CC[C@H](CSc1ccccc1)Nc1ccc(S(=O)(=O)Nc2ccccc2)cc1[N+](=O)[O-]` the pIC50 was < 4.00.
With `CN1CCN(CCCNC(=O)c2c(-c3ccccc3)c(-c3ccc(Cl)cc3)cn2CC[C@H](O)CO)CC1` the pIC50 was < 4.00.

System: NCI-H146
Test: Induction of apoptosis in human NCI-H146 cells assessed as caspase 3 cleavage at 100 nM after 24 hrs by Western blot analysis
Type: functional, cell-based
Conditions: not given
In short: as §1
With `CN(C)CC[C@H](CSc1ccccc1)Nc1ccc(S(=O)(=O)Nc2ccc(N3CCN(c4cccc(-c5c(-c6ccc(Cl)cc6)cn(C)c5C(=O)O)c4)CC3)cc2)cc1[N+](=O)[O-]` the Activity was “Active”.

System: NCI-H146
Test: Cytotoxicity against human NCI-H146 cells assessed as cell death after 24 hrs by trypan blue assay
Type: functional, cell-based
Conditions: not given
In short: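 H146 cells exposed to compound for 24 h, then harvested and stained with trypan blue. Cells staining blue or looking morphologically unhealthy were scored dead; at least 100 cells counted per sample.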
For `CN(C)CC[C@H](CSc1ccccc1)Nc1ccc(S(=O)(=O)Nc2ccc(N3CCN(c4cccc(-c5c(-c6ccc(Cl)cc6)cn(C)c5C(=O)O)c4)CC3)cc2)cc1[N+](=O)[O-]`, the Activity was “Dose-dependent effect”.
